Test results: ChEMBL document CHEMBL2331221, “Potent elastase inhibitors from cyanobacteria: structural basis and mechanisms mediating cytoprotective and anti-inflammatory effects in bronchial epithelial cells” (J Med Chem, 2013)
pIC50: −log10 of the molar value. The source made the active and inactive calls. The calls are words filed in the database; no cut-off is given here.

Columns and labels:
[1] = Antiproteolytic activity against elastase (unknown origin); design: species or system Homo sapiens
How it was run: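 Inhibitor in DMSO pre-incubated with elastase in Tris-HCl pH 8.0 for 15 min at room temperature. Reaction started with N-succinyl-Ala-Ala-Ala-p-nitroanilide (2 mM in the added substrate solution). Absorbance at 405 nm read every 30 s. Activity is the initial slope of each progress curve, as percent of the uninhibited reaction.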

Homo sapiens = organism: Homo sapiens; assay: Inhibition of human pancreatic chymotrypsin assessed as proteolysis using N-succinyl-Ala-Ala-Pro-Phe-p-nitroanilide substrate incubated at 10 uM for 30 mins prior to substrate addition; design: scale not given: the % may be the effect or the level left
How it was run: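 Pancreatic chymotrypsin, bovine at 100 μg/mL or human at 50 μg/mL; reaction buffer, enzyme and inhibitor (DMSO) incubated 30 min at room temperature, then substrate added (bovine: N-succinyl-Gly-Gly-Phe-pNA; human: N-succinyl-Ala-Ala-Pro-Phe-pNA). Absorbance read at 405 nm; activity from reaction slope relative to solvent control.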

[2] = Inhibition of human pancreatic chymotrypsin assessed as proteolysis using N-succinyl-Ala-Ala-Pro-Phe-p-nitroanilide substrate incubated for 30 mins prior to substrate addition
[3] = Inhibition of bovine pancreatic chymotrypsin assessed as proteolysis using N-succinyl-Gly-Gly-Phe-p-nitroanilide substrate incubated for 30 mins prior to substrate addition; design: species or system Bos taurus
[4] = Inhibition of porcine pancreatic elastase assessed as proteolysis using N-succinyl-Ala-Ala-Ala-p-nitroanilide substrate incubated for 15 mins prior to substrate addition measured every 30 seconds; design: species or system Sus scrofa
[5] = molecular target: T1, Neutrophil elastase (Homo sapiens) (UniProt P08246); conditions: BEAS2B, 100 uM
T1 sequence (whole entry): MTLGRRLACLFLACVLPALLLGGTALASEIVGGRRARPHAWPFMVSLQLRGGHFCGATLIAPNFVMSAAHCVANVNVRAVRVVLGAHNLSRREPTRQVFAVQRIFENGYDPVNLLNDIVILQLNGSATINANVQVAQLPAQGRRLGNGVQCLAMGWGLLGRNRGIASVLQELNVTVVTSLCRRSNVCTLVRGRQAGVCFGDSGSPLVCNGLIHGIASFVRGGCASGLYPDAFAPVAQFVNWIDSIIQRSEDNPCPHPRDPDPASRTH

[6] = molecular target: T1, Neutrophil elastase (Homo sapiens); conditions: BEAS2B, 100 uM; remark: listed apart in the source
[7] = molecular target: T1, Neutrophil elastase (Homo sapiens); conditions: BEAS2B, 100 uM; remark: listed apart in the source

Row | Structure (SMILES) | Activity (Homo sapiens) [%] | pIC50 [2] | also measured
1 | C/C=C1\NC(=O)[C@@H](NC(=O)[C@@H](NC(=O)[C@H](C)NC(=O)CCC)C(C)C)[C@@H](C)OC(=O)[C@H](C(C)C)NC(=O)[C@H](Cc2ccc(O)cc2)N(C)C(=O)[C@H](Cc2ccccc2)N2C(=O)[C@H](CC[C@H]2O)NC1=O [LYNGBYASTATIN 9] |  |  | pIC50 [1]: 6.92
2 | C/C=C1\NC(=O)[C@@H](NC(=O)[C@@H](NC(=O)[C@H](C)NC(C)=O)C(C)C)[C@@H](C)OC(=O)[C@H](C(C)C)NC(=O)[C@H](Cc2ccc(O)cc2)N(C)C(=O)[C@H](Cc2ccccc2)N2C(=O)[C@H](CC[C@H]2O)NC1=O [LYNGBYASTATIN 8] |  |  | pIC50 [1]: 6.92
3 | C/C=C1\NC(=O)[C@@H](NC(=O)[C@@H](NC(=O)[C@@H](COS(=O)(=O)O)OC)C(C)C)[C@@H](C)OC(=O)[C@H](C(C)C)NC(=O)[C@H](Cc2ccc(O)cc2)N(C)C(=O)[C@H](Cc2ccccc2)N2C(=O)[C@H](CC[C@H]2O)NC1=O [symplostatin 9] | 73.9 | < 5.00 | 
4 | C/C=C1\NC(=O)[C@@H](NC(=O)[C@@H](NC(=O)[C@@H](COS(=O)(=O)O)OC)[C@@H](C)CC)[C@@H](C)OC(=O)[C@H]([C@H](C)CC)NC(=O)[C@H](Cc2ccccc2)N(C)C(=O)[C@H](Cc2ccccc2)N2C(=O)[C@H](CC[C@H]2O)NC1=O [symplostatin 7] | 70.7 | < 5.00 | 
5 | C/C=C1\NC(=O)[C@@H](NC(=O)[C@@H](NC(=O)[C@@H](COS(=O)(=O)O)OC)[C@@H](C)CC)[C@@H](C)OC(=O)[C@H]([C@H](C)CC)NC(=O)[C@H](Cc2ccc(O)cc2)N(C)C(=O)[C@H](Cc2ccccc2)N2C(=O)[C@H](CC[C@H]2O)NC1=O [symplostatin 10] | 79.4 | < 5.00 | 
6 | CC(C)(C)C(=O)Oc1ccc(S(=O)(=O)Nc2ccccc2C(=O)NCC(=O)O)cc1 | 55.1 | < 5.00 | pIC50 [3]: 5.39; pIC50 [4]: 5.55; inhibition [5]: Active; inhibition [6]: Active; inhibition [7]: Active
7 | C/C=C1\NC(=O)[C@@H](NC(=O)[C@H](CCc2ccc(O)cc2)NC(=O)[C@H](C)NC(=O)[C@H](O)COS(=O)(=O)O)[C@@H](C)OC(=O)[C@H](C(C)C)NC(=O)[C@H](Cc2ccc(O)cc2)N(C)C(=O)[C@H](Cc2ccccc2)N2C(=O)[C@H](CC[C@H]2O)NC1=O [LYNGBYASTATIN 4] | 72.2 | < 5.00 | 
8 | C/C=C1\NC(=O)[C@@H](NC(=O)[C@@H](NC(=O)[C@@H](COS(=O)(=O)O)OC)C(C)C)[C@@H](C)OC(=O)[C@H]([C@H](C)CC)NC(=O)[C@H](Cc2ccc(O)cc2)N(C)C(=O)[C@H](Cc2ccccc2)N2C(=O)[C@H](CC[C@H]2O)NC1=O [symplostatin 8] | 69 | < 5.00 | 
9 | C/C=C1\NC(=O)[C@@H](NC(=O)[C@@H](NC(=O)[C@@H](COS(=O)(=O)O)OC)C(C)C)[C@@H](C)OC(=O)[C@H](C(C)C)NC(=O)[C@H](Cc2ccccc2)N(C)C(=O)[C@H](Cc2ccccc2)N2C(=O)[C@H](CC[C@H]2O)NC1=O [symplostatin 6] | 90.6 | < 5.00 | 
